Source: PubChem BioAssay
Only some compounds are listed: those with a hit (about 3% of all), similar ones and a draw of the others.
CendR NRP1 mod = modulators of CendR peptide binding to NRP-1, primary screen, biochemical, fluorescence polarization, uHTS. Neuropilin-1 (Homo sapiens), O14786. FAM-RPARPAR peptide binding to NRP-1. inhibition, % at 25 µM. hit rate 0.85% among 360,000;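 active = inhibition or corrected inhibition above about 18%, plus a signal ratio from 0.5 to 1.5, limit read from the data, passing the limit was not always enough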
proKLK7 act = proKLK7 zymogen activators, primary screen, biochemical, fluorescence intensity; activation, % at 7 µM; Kallikrein-7 (Homo sapiens), P49862; purified proKLK7, EDANS-DABCYL substrate fluorescence; 100% is mature enzyme control, 0% vehicle; hit rate 0.9% among 370,000;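 active = activation above the mean of all tested compounds plus 3 SD, computed per campaign excluding outliers beyond control limits, cut at about 13% in these data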
DDE Tn7 FP inh = inhibitors of Tn7 peptide binding to fibrin DD(E), primary screen, biochemical, fluorescence polarization, human fibrin, Tn7 probe. Fibrinogen beta chain (Homo sapiens), P02675. FP displacement of FITC-Tn7 peptide from fibrin DD(E); 0% = median of compound wells per plate. inhibition, % at 8.3 µM. hit rate 0.13% among 370,000. AID 720508, 2013;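 active = inhibition above the mean of compounds falling within the control limits plus 3 SD of them, cut at about 14% in these data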;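 note: 0% = plate median of compound wells and 100% = 10 µM Aha-Tn7 peptide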
Target sequence (P02675 whole entry, looked up): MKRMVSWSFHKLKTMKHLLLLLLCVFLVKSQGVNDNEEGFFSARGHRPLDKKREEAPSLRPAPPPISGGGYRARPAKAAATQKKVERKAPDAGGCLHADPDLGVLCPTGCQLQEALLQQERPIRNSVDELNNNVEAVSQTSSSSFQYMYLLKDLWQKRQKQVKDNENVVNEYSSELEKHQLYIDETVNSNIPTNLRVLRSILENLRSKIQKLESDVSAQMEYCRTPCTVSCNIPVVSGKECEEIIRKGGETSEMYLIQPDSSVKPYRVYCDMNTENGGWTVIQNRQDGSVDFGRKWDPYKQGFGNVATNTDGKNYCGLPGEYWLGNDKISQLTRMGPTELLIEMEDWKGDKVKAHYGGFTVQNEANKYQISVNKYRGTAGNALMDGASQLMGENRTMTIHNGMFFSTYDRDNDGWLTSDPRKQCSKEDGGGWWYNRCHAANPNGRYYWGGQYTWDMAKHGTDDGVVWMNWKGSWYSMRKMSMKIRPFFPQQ
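Test system: human clot-derived fibrin DD(E) complex / Quantity: 2 µM final DD(E) protein / Incubation: 10 min plus 3 h, room temperature / Measured by: fluorescence polarization / Benchmarks: high control of 10 µM Aha-Tn7 peptide / Replicates: singlicate testing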
DDE Tn6 FP inh = inhibitors of Tn6 peptide binding to fibrin DD(E), primary screen, biochemical, fluorescence polarization, human fibrin, Tn6 probe; Fibrinogen beta chain (Homo sapiens), P02675; Fibrin DD(E) TRITC-Tn6 fluorescence polarization displacement; inhibition, % at 8.3 µM; hit rate 0.21% among 370,000; AID 720509, 2013;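 active = inhibition above a per-campaign cutoff: mean of compounds within control limits plus 3 SD, cut at about 15% in these data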;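 note: 0% = median of all compound wells on the plate and 100% = blocking peptide control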
PLC-gamma1 inh = PLC-gamma1 enzyme inhibitors, primary screen, biochemical, fluorescence, purified enzyme; 1-phosphatidylinositol 4,5-bisphosphate phosphodiesterase gamma-1 (Homo sapiens), P19174; fluorogenic substrate; inhibition, % at 12.2 µM; hit rate 0.84% among 370,000; AID 720700, 2013; in the data active = inhibition above about 9.5%
PLC-beta3 inh = human PLC-beta3 inhibitors, primary screen, biochemical, fluorescence | inhibition, % at 12.2 µM | 1-phosphatidylinositol 4,5-bisphosphate phosphodiesterase beta-3 (Homo sapiens), Q01970 | Purified PLC-beta3, fluorogenic substrate | AID 720704, 2013 | hit rate 0.18% among 370,000; in the data active = inhibition above about 11%;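 note: 0% = median of compound wells on plate and 100% = full blocker control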
KLK7 act conf = proKLK7 zymogen activators, confirmation, biochemical, fluorescence intensity, triplicate; purified proKLK7, EDANS-DABCYL substrate fluorescence; scaled: vehicle 0, mature enzyme 100; shares compounds with proKLK7 act; hit rate 68% among 3,200; AID 686949, 2013; activation, % at 7 µM;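 active = activation, as change over the incubation, above the mean of all tested compounds plus 3 SD, cut at about 13% in these data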
EDANS interfere = EDANS-DABCYL substrate optical interference, artefact control for kallikrein-7 zymogen activator project, biochemical, fluorescence intensity, high throughput. hit rate 80% among 3,200. activation, % at 7 µM. no enzyme, 4 h; solvent 0%, active enzyme control 100%. shares compounds with proKLK7 act;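 active = activation above the all-compound mean plus 3 SD, ignoring values outside control-based bounds, cut at about 4.8% in these data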;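 note: value is the 4 h activation minus the activation read at time zero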
Numbers without * were called inactive; i = inactive; x = no result shown.

SMILES	CendR NRP1 mod	proKLK7 act	DDE Tn7 FP inh	DDE Tn6 FP inh	PLC-gamma1 inh	PLC-beta3 inh	KLK7 act conf	EDANS interfere
Cn1cc(C(=O)N/N=C/c2ccc3c(c2)OCO3)c2ccccc21	-1.5	1.0	2.6	5.7	-6.7	-16.5	x	x
CCC1CCCCN1C(=O)n1ncc(C(O)(c2ccccc2)c2ccccc2)n1 (stereo unspecified)	x	x	10.8	-2.5	0.0	-2.5	x	x
CC(=O)Nc1ccc(S(=O)(=O)NCCc2cn3nc(C)c(C)nc3n2)cc1	2.8	16.4*	3.3	-4.5	i	i	61.8*	55.2*
CCCC(NC(=O)Cc1c(C)c2c(cc(C)c3c(C)coc32)oc1=O)C(=O)O (stereo unspecified)	-9.6	25.8*	-2.1	6.2	i	i	-10.9	-12.5
Cc1oc2cc(O)ccc2c(=O)c1Oc1ccccc1	-20.2	54.1*	-1.3	-9.2	i	i	73.8*	75.3*
CC(C)CC1=NN2C(=N)/C(=C\c3coc4ccccc4c3=O)C(=O)N=C2S1	133.8	24.0*	-5.9	-11.5	-180.2	-205.4	24.1*	22.8*
COc1ccccc1Oc1coc2c(CN3CCOCC3)c(O)ccc2c1=O	8.6	193.3*	2.0	-2.3	i	i	67.7*	79.5*
O=C(NCCN1CCOCC1)c1cc(-c2ccccc2Cl)nc2ccccc12	13.2	-0.3	-6.0	-3.3	-1.7	-8.9	x	x
COc1ccc2ccccc2c1C=Nn1c(-c2cc(-c3ccccc3)n[nH]2)n[nH]c1=S	x	3.1	4.2	0.6	-2.5	-2.6	x	x
O=c1oc2ccccc2cc1-c1nc2ccccc2o1	-4.8	88.5*	-2.2	1.8	i	i	74.2*	85.8*
Cc1c(O)ccc2c3c(c(=O)oc12)CCCC3	-17.9	32.1*	-2.5	-7.7	i	i	71.2*	64.4*
CCCCc1ccc(-c2noc(CCC(=O)NCC)n2)cc1	x	x	3.1	5.5	-0.6	2.2	x	x
COc1ccc(-n2c(SCC(=O)N(CC(C)C)CC(C)C)nnc2-c2ccncc2)cc1	x	0.1	0.5	5.1	2.5	2.5	x	x
CCOc1ccc(-n2c(COc3ccccc3)nnc2SCC(=O)Nc2ccc(OCc3ccccc3)cc2)cc1	x	0.1	-6.3	-4.4	2.3	2.8	x	x
CCOC(=O)N1CCN(C(=O)COc2ccc3c(c2)C(=O)CC2(CCN(C(C)=O)CC2)O3)CC1	4.3	25.5*	0.7	-6.3	i	i	70.7*	74.8*
C[C@H](O)[C@@H]1CN2CCc3ccc(-c4ccc5c(c4)OCO5)cc3[C@@H]2C[C@@H]1N(C)C(=O)Nc1ccccc1	x	0.6	-0.6	-5.2	0.4	-1.0	x	x
Cc1cc(C)cc(NC(=O)N2CCC(c3nc4ccc(Cl)cc4[nH]3)CC2)c1	x	-0.4	-4.1	4.3	0.3	-1.5	x	x
Cc1cc(=O)oc2c3c(cc(OCC(=O)NCCN4CCOCC4)c12)OC(C)(C)CC3	3.5	34.5*	3.8	9.1	i	i	56.9*	70.2*
COc1cc2c(cc1OC)C1CC(=O)C(CC(C)C)CN1CC2 (stereo unspecified)	2.2	-3.0	-0.6	-0.5	-6.5	-20.5	x	x
O=C(Nc1ccc2nc(-c3ccccn3)c(-c3ccccn3)nc2c1)N1CCOCC1	7.1	36.2*	-2.7	-5.7	i	i	69.9*	65.6*
